What was measured:
Salmonella typhimurium [1] = test: Mutagenicity in Salmonella typhimurium TA98 assessed as increase in number of revertants in presence of rat liver S9 fraction by Ames test relative to control; format: toxicity, organism-based; settings: salmonella enterica subsp. enterica serovar typhimurium
Salmonella typhimurium [2] = test: Mutagenicity in Salmonella typhimurium TA100 assessed as increase in number of revertants in presence of rat liver S9 fraction by Ames test relative to control; format: toxicity, organism-based; settings: salmonella enterica subsp. enterica serovar typhimurium
[3] = Free drug level in Wistar rat brain at 10 mg/kg administered via oral gavage measured after 1 hr by rapid equilibrium dialysis method; format: ADME, organism-based; settings: in vivo
[4] = Chemical stability of the compound in amorphous form at room temperature; format: physicochemical
[5] = Drug level in Wistar rat cerebrospinal fluid at 10 mg/kg administered via oral gavage measured after 1 hr by LC-MS/MS method; format: ADME, organism-based; settings: read-out: Drug uptake
Summary of the method: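 Wistar rats given 10 mg/kg po and killed at 1 h. Brain, plasma and CSF concentrations measured; free brain and plasma levels reported from unbound fractions. Mean ± SD, n = 3.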

[6] = Half life in rat plasma at 10 uM by LC-MS/MS method; format: ADME, cell-free
[7] = Total drug level in Wistar rat brain at 10 mg/kg administered via oral gavage measured after 1 hr by LC-MS/MS method; format: ADME, organism-based; settings: read-out: Drug uptake
[8] = Drug metabolism in human plasma assessed as 3-amino-1-(3,4-difluorobenzyl)pyrazole formation at 10 uM by LC-MS/MS method; format: ADME, cell-free
[9] = Drug metabolism in rat plasma assessed as 3-amino-1-(3,4-difluorobenzyl)pyrazole formation at 10 uM by LC-MS/MS method; format: ADME, cell-free
[10] = Half life in human plasma at 10 uM by LC-MS/MS method; format: ADME, cell-free
[11] = Drug metabolism in human plasma at 10 uM after 6 hrs by LC-MS/MS method; format: ADME, cell-free; settings: read-out: Drug metabolism
[12] = Intrinsic clearance in Wistar rat liver microsomes assessed per mg of protein at 1 uM after 15 mins in presence of NADPH regenerating system by LC-MS/MS method; format: ADME, microsome; settings: read-out: CLH
[13] = Intrinsic clearance in human liver microsomes assessed per mg of protein at 1 uM after 15 mins in presence of NADPH regenerating system by LC-MS/MS method; format: ADME, microsome; settings: read-out: CLH
[14] = Clearance in Wistar rat at 1 mg/kg, iv administered via 5 mins infusion by LC-MS/MS method; format: ADME, organism-based; settings: in vivo
[15] = Covalent protein binding in human liver microsomes at 10 uM after 1 hr in presence of NADPH regenerating system by liquid scintillation counting method; format: ADME, microsome
MDR1 [16] = test: Apparent permeability across basolateral to apical side in MDCK cells expressing MDR1 at 1 uM measured every 30 mins for 2 hrs; format: ADME, cell-based, Canis lupus familiaris; settings: dog
MDR1 [17] = test: Apparent permeability across apical to basolateral side in MDCK cells expressing MDR1 at 1 uM measured every 30 mins for 2 hrs; format: ADME, cell-based, Canis lupus familiaris; settings: dog
[18] = Drug level in rat plasma treated with N-(1-(3,4-Difluorobenzyl)-1H-pyrazol-3-yl)-2-(1H-indol-5-yl)acetamide at 10 uM by LC-MS/MS method; format: ADME, cell-free
[19] = Drug level in human plasma treated with N-(1-(3,4-Difluorobenzyl)-1H-pyrazol-3-yl)-2-(1H-indol-5-yl)acetamide at 10 uM by LC-MS/MS method; format: ADME, cell-free
[20] = Fraction unbound in audiogenic seizure-sensitive juvenile DBA/2J mouse brain at 100 mg/kg administered via oral gavage measured at 3 hrs; format: ADME, organism-based; settings: in vivo
Cavia porcellus = test: Unbound Cmax in Dunkin-Hartley guinea pig at 30 mg/kg, po; format: ADME, organism-based; settings: in vivo
[21] = Clearance in NMRI mouse at 1 mg/kg, iv as slow bolus dose by LC-MS/MS method; format: ADME, organism-based; settings: in vivo
[22] = Clearance in Beagle dog at 1 mg/kg, iv administered via 15 mins infusion by LC-MS/MS method; format: ADME, organism-based, Canis lupus familiaris; settings: in vivo
Cynomolgus monkey = test: Unbound Cmax in cynomolgus monkey at 1000 mg/kg, po; format: ADME, organism-based, Macaca fascicularis; settings: in vivo
[23] = Intrinsic clearance in monkey liver microsomes assessed per mg of protein at 1 uM after 15 mins in presence of NADPH regenerating system by LC-MS/MS method; format: ADME, Macaca mulatta, microsome; settings: rhesus monkey, read-out: CLH
[24] = Cmax in Wistar rat plasma at 10 mg/kg administered via oral gavage by LC-MS/MS method; format: ADME, organism-based; parameters: dose 10 mg/kg, route oral
[25] = Oral bioavailability in Wistar rat at 10 mg/kg administered via gavage by LC-MS/MS method; format: ADME, organism-based; settings: in vivo
[26] = Clearance in cynomolgus monkey at 1 mg/kg, iv administered via 15 mins infusion by LC-MS/MS method; format: ADME, organism-based, Macaca fascicularis; settings: in vivo
Rattus norvegicus [27] = test: Unbound Cmax in normotensive Wistar rat at 30 mg/kg, po; format: ADME, organism-based; settings: in vivo
Rattus norvegicus [28] = test: Unbound Cmax in spontaneously hypertensive Wistar-Kyoto rat at 30 mg/kg, po; format: ADME, organism-based; settings: in vivo
Canis familiaris = test: Unbound Cmax in Beagle dog at 10 mg/kg, po; format: ADME, organism-based, Canis lupus familiaris; settings: in vivo
[29] = Half life in Wistar rat at 1 mg/kg, iv administered via 5 mins infusion by LC-MS/MS method; format: ADME, organism-based; settings: in vivo
[30] = Fraction unbound in Wistar rat plasma at 10 mg/kg administered via oral gavage measured after 1 hr by rapid equilibrium dialysis method; format: ADME, organism-based; settings: in vivo

## Nc1ccn(Cc2ccc(F)cc2)n1
Salmonella typhimurium [1]
  fold change (FC): 4.1
Salmonella typhimurium [2]
  fold change (FC): 10.2

## O=C(Cc1ccc2[nH]ccc2c1)Nc1ccn(Cc2ccc(F)c(F)c2)n1
[3]
  Drug uptake(free): 52 nM
[4]
  Stability: Unstable
[5]
  concentration at 1 h: 164 nM
[6]
  half-life at 10 µM: 5 h
[7]
  concentration at 1 h: 4680 nM
[8]
  Drug metabolism: Metabolite_Detected
[9]
  Drug metabolism: Metabolite_Detected
[10]
  half-life at 10 µM: 2 h

## Nc1ccn(Cc2ccccc2)n1
Salmonella typhimurium [1]
  fold change (FC): 15.3
Salmonella typhimurium [2]
  fold change (FC): 30.3

## N#Cc1ccc(Cn2ccc(N)n2)nc1
Salmonella typhimurium [1]
  fold change (FC): 1
Salmonella typhimurium [2]
  fold change (FC): 1.3

## CC(C(=O)Nc1ccn(Cc2ccc(F)cc2)n1)c1ccc(N(C)C)cc1 (racemic)
[11]
  metabolised at 6 h, 10 µM: 7%

## N#Cc1cn(Cc2ccc(F)c(F)c2)nc1N
Salmonella typhimurium [1]
  fold change (FC): 1.1
Salmonella typhimurium [2]
  fold change (FC): 1.1

## CC(C)c1ccc(CC(=O)Nc2ccn(CC3CCC(F)(F)CO3)n2)cc1 (stereo in doubt; 15a)
[12]
  microsomal CLint at […], 1 µM: > 500 µL/min/mg
[13]
  microsomal CLint at […], 1 µM: 43 µL/min/mg
[14]
  clearance: > 100 mL/min/kg

## CC(C)(C)c1ccc(CC(=O)Nc2ccn(Cc3ccc(C#N)cn3)n2)cc1
[3]
  Drug uptake(free): 6.1 nM
[13]
  microsomal CLint at […], 1 µM: 6 µL/min/mg

## CC(C)c1ccc(CC(=O)Nc2ccn(Cc3ccccc3)n2)cc1
[11]
  metabolised at 6 h, 10 µM: 4%

## [3H]c1cc(NC(=O)Cc2ccc(C3(C(F)(F)F)CC3)cc2)nn1Cc1ccc(C#N)cn1
[15]
  PB: 72 pmol/mg/h

## COc1ccc(C2(C(=O)Nc3ccn(Cc4ccccc4)n3)CC2)cc1
[11]
  metabolised at 6 h, 10 µM: < 1%

## N#Cc1ccc(Cn2ccc(N)n2)cc1F
Salmonella typhimurium [1]
  fold change (FC): 1.2
Salmonella typhimurium [2]
  fold change (FC): 2.2

## O=C(Cc1ccc2cc[nH]c2c1)Nc1ccn(Cc2ccc(F)c(F)c2)n1
[4]
  Stability: Unstable
[5]
  concentration at 1 h: 50 nM
[7]
  concentration at 1 h: 4110 nM

## O=C(Cc1ccc(C2(F)COC2)cc1)Nc1ccn(Cc2ccc(F)c(F)c2)n1
[3]
  Drug uptake(free): 63 nM
[5]
  concentration at 1 h: 135 nM
[7]
  concentration at 1 h: 2990 nM

## N#Cc1ccc(Cn2ccc(N)n2)cc1
Salmonella typhimurium [1]
  fold change (FC): 1.5
Salmonella typhimurium [2]
  fold change (FC): 1.1

## Cn1c(=O)oc2cc(CC(=O)Nc3ccn(Cc4ccc(F)c(F)c4)n3)ccc21
MDR1 [16]
  Papp B→A at 2 h, 1 µM: 59 ×10⁻⁶ cm/s
MDR1 [17]
  Papp A→B at 2 h, 1 µM: 11 ×10⁻⁶ cm/s

## N#Cc1cc(Cn2ccc(N)n2)ccc1F
Salmonella typhimurium [1]
  fold change (FC): 1.5
Salmonella typhimurium [2]
  fold change (FC): 1.5

## Nc1ccn(Cc2ccc(F)c(F)c2)n1
Salmonella typhimurium [1]
  fold change (FC): 2.7
[18]
  Drug metabolism: Metabolite_Detected
Salmonella typhimurium [2]
  fold change (FC): 1.2
[19]
  Drug metabolism: Metabolite_Detected

## Nc1ncn(Cc2ccc(F)c(F)c2)n1
Salmonella typhimurium [1]
  fold change (FC): 1.1
Salmonella typhimurium [2]
  fold change (FC): 1.1

## Nc1ccn(CC2CCC(F)(F)CO2)n1 (stereo in doubt; 14a)
Salmonella typhimurium [1]
  fold change (FC): 1.4
Salmonella typhimurium [2]
  fold change (FC): 1.3

## Nc1ccn(CC2CCC(F)(F)CO2)n1 (stereo in doubt; 14b)
Salmonella typhimurium [1]
  fold change (FC): 1.1
Salmonella typhimurium [2]
  fold change (FC): 2.5

## Cn1ncc2cc(CC(=O)Nc3cnn(Cc4ccc(F)c(F)c4)n3)ccc21
[3]
  Drug uptake(free): 63 nM

## N#Cc1ccc(Cn2ccc(NC(=O)Cc3ccc(C4(C(F)(F)F)CC4)cc3)n2)nc1 [APINOCALTAMIDE]
[3]
  Drug uptake(free): 29 nM
[20]
  Drug uptake(free): 244 nM
Cavia porcellus
  fCmax: 140 nM
[21]
  clearance: 13 mL/min/kg
[22]
  clearance at […]: 0.9 mL/min/kg
Cynomolgus monkey
  fCmax: 160 nM
[23]
  microsomal CLint at […], 1 µM: 9 µL/min/mg
[24]
  Cmax: 1900 nM
[12]
  microsomal CLint at […], 1 µM: 59 µL/min/mg
[25]
  bioavailability: 75%
[26]
  clearance at […]: 5.5 mL/min/kg
[13]
  microsomal CLint at […], 1 µM: 24 µL/min/mg
[14]
  clearance: 24 mL/min/kg
Rattus norvegicus [27]
  fCmax: 190 nM
Rattus norvegicus [28]
  fCmax: 90 nM
Canis familiaris
  fCmax: 140 nM
[29]
  half-life: 2.5 h

## Nc1nc(Cc2ccc(F)c(F)c2)cs1
Salmonella typhimurium [1]
  fold change (FC): 2.7
Salmonella typhimurium [2]
  fold change (FC): 1.1

## Cn1ncc2cc(CC(=O)Nc3ccn(Cc4ccc(F)c(F)c4)n3)ccc21
[3]
  Drug uptake(free): 51 nM
[30]
  Cp(f): 72 nM
[5]
  concentration at 1 h: 92 nM

## Nc1cnn(Cc2ccc(F)c(F)c2)n1
Salmonella typhimurium [1]
  fold change (FC): 1.3
Salmonella typhimurium [2]
  fold change (FC): 3.3

## CCc1cc(CC(=O)Nc2ccn(Cc3ccc(C#N)cn3)n2)ccc1OCC(F)(F)F
[3]
  Drug uptake(free): 4.8 nM

## COc1ccc(Cn2ccc(N)n2)cc1
Salmonella typhimurium [1]
  fold change (FC): 8
Salmonella typhimurium [2]
  fold change (FC): 20.8

## Cc1ccc(Cn2ccc(N)n2)cc1
Salmonella typhimurium [1]
  fold change (FC): 15.1
Salmonella typhimurium [2]
  fold change (FC): 19.8

## N#Cc1nc(Cn2ccc(N)n2)ccc1F
Salmonella typhimurium [1]
  fold change (FC): 1.2
Salmonella typhimurium [2]
  fold change (FC): 1.4

## CC(C)(C)c1ccc(CC(=O)Nc2ncn(Cc3ccc(F)c(F)c3)n2)cc1
[3]
  Drug uptake(free): 2.4 nM
